In ChEMBL document CHEMBL5058577, “EUbOPEN Chemogenomics Library 2 (Multiplex)” (2022):

System: HEK-293T
Test: Multiplex assay against HEK293T
Type: toxicity, cell-based
Settings: human
How it was run: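 Live cells carried four stains from seeding: Hoechst33342, BioTracker Green Microtubule Cytoskeleton Dye, MitoTracker Red and Annexin V Alexa Fluor 680. They were imaged on a CQ1 microscope at 37°C and 5% CO2 after compound addition. Using CellPathfinder machine-learning gating, cells were split into Hoechst high-intensity objects or normal cells, normal cells into healthy, pyknosed or fragmented nuclei, and pyknosed cells into mitotic or apoptotic; tubulin, mitochondrial-mass and membrane-permeability phenotypes are per cents of healthy-nucleus cells.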

[1] = 12 h, 1 µM, compound concentration 1 uM, replicate 1
[2] = 12 h, 1 µM, compound concentration 1 uM, replicate 2
[3] = 12 h, 10 µM, compound concentration 10 uM, replicate 1
[4] = 12 h, 10 µM, compound concentration 10 uM, replicate 2
[5] = 24 h, 1 µM, compound concentration 1 uM, replicate 1
[6] = 24 h, 1 µM, compound concentration 1 uM, replicate 2
[7] = 24 h, 10 µM, compound concentration 10 uM, replicate 1
[8] = 24 h, 10 µM, compound concentration 10 uM, replicate 2
[9] = 48 h, 1 µM, compound concentration 1 uM, replicate 1
[10] = 48 h, 1 µM, compound concentration 1 uM, replicate 2
[11] = 48 h, 10 µM, compound concentration 10 uM, replicate 1
[12] = 48 h, 10 µM, compound concentration 10 uM, replicate 2

Cc1cc(=O)n(C)c2cc(N3C(=O)CC[C@H](NS(=O)(=O)CC(C)C)[C@H]3c3ccc(Cl)cc3)ccc12
Population Apoptotic (%) [1]: 43% | Population Fragmented Nuclei (%) [1]: 7% | Population Healthy Nuclei (%) [1]: 83% | Population Hoechst High Intensity Objects (%) [1]: 8% | Population Membrane Permeable-Phenotype (%) [1]: 0% | Population Mitochondria Different-Phenotype (%) [1]: 41% | Population Mitotic Cells (%) [1]: 56% | Population Normal (%) [1]: 91% | Population Pyknosed Nuclei (%) [1]: 8% | Population Tubulin-Different-Phenotype (%) [1]: 32% | Total Cell Count [1]: 454 | Population Apoptotic (%) [2]: 63% | Population Fragmented Nuclei (%) [2]: 6% | Population Healthy Nuclei (%) [2]: 78% | Population Hoechst High Intensity Objects (%) [2]: 6% | Population Mitochondria Different-Phenotype (%) [2]: 53% | Population Mitotic Cells (%) [2]: 36% | Population Normal (%) [2]: 93% | Population Pyknosed Nuclei (%) [2]: 14% | Population Tubulin-Different-Phenotype (%) [2]: 14% | Total Cell Count [2]: 265 | Population Apoptotic (%) [3]: 47% | Population Fragmented Nuclei (%) [3]: 4% | Population Healthy Nuclei (%) [3]: 70% | Population Hoechst High Intensity Objects (%) [3]: 11% | Population Membrane Permeable-Phenotype (%) [3]: 0% | Population Mitochondria Different-Phenotype (%) [3]: 75% | Population Mitotic Cells (%) [3]: 52% | Population Normal (%) [3]: 88% | Population Pyknosed Nuclei (%) [3]: 24% | Population Tubulin-Different-Phenotype (%) [3]: 81% | Total Cell Count [3]: 368 | Population Apoptotic (%) [4]: 50% | Population Fragmented Nuclei (%) [4]: 6% | Population Healthy Nuclei (%) [4]: 66% | Population Hoechst High Intensity Objects (%) [4]: 16% | Population Mitochondria Different-Phenotype (%) [4]: 86% | Population Mitotic Cells (%) [4]: 49% | Population Normal (%) [4]: 83% | Population Pyknosed Nuclei (%) [4]: 27% | Population Tubulin-Different-Phenotype (%) [4]: 66% | Total Cell Count [4]: 331 | Population Apoptotic (%) [5]: 33% | Population Fragmented Nuclei (%) [5]: 9% | Population Healthy Nuclei (%) [5]: 81% | Population Hoechst High Intensity Objects (%) [5]: 4% | Population Membrane Permeable-Phenotype (%) [5]: 0% | Population Mitochondria Different-Phenotype (%) [5]: 25% | Population Mitotic Cells (%) [5]: 66% | Population Normal (%) [5]: 95% | Population Pyknosed Nuclei (%) [5]: 9% | Population Tubulin-Different-Phenotype (%) [5]: 19% | Total Cell Count [5]: 646 | Population Apoptotic (%) [6]: 36% | Population Fragmented Nuclei (%) [6]: 4% | Population Healthy Nuclei (%) [6]: 82% | Population Hoechst High Intensity Objects (%) [6]: 5% | Population Membrane Permeable-Phenotype (%) [6]: 1% | Population Mitochondria Different-Phenotype (%) [6]: 42% | Population Mitotic Cells (%) [6]: 63% | Population Normal (%) [6]: 94% | Population Pyknosed Nuclei (%) [6]: 13% | Population Tubulin-Different-Phenotype (%) [6]: 17% | Total Cell Count [6]: 327 | Population Apoptotic (%) [7]: 34% | Population Fragmented Nuclei (%) [7]: 7% | Population Healthy Nuclei (%) [7]: 72% | Population Hoechst High Intensity Objects (%) [7]: 9% | Population Membrane Permeable-Phenotype (%) [7]: 0% | Population Mitochondria Different-Phenotype (%) [7]: 67% | Population Mitotic Cells (%) [7]: 65% | Population Normal (%) [7]: 90% | Population Pyknosed Nuclei (%) [7]: 19% | Population Tubulin-Different-Phenotype (%) [7]: 67% | Total Cell Count [7]: 419 | Population Apoptotic (%) [8]: 76% | Population Fragmented Nuclei (%) [8]: 8% | Population Healthy Nuclei (%) [8]: 67% | Population Hoechst High Intensity Objects (%) [8]: 22% | Population Mitochondria Different-Phenotype (%) [8]: 85% | Population Mitotic Cells (%) [8]: 23% | Population Normal (%) [8]: 77% | Population Pyknosed Nuclei (%) [8]: 23% | Population Tubulin-Different-Phenotype (%) [8]: 71% | Total Cell Count [8]: 328 | Population Apoptotic (%) [9]: 25% | Population Fragmented Nuclei (%) [9]: 14% | Population Healthy Nuclei (%) [9]: 78% | Population Hoechst High Intensity Objects (%) [9]: 3% | Population Membrane Permeable-Phenotype (%) [9]: 0% | Population Mitochondria Different-Phenotype (%) [9]: 17% | Population Mitotic Cells (%) [9]: 74% | Population Normal (%) [9]: 96% | Population Pyknosed Nuclei (%) [9]: 6% | Population Tubulin-Different-Phenotype (%) [9]: 15% | Total Cell Count [9]: 985 | Population Apoptotic (%) [10]: 31% | Population Fragmented Nuclei (%) [10]: 11% | Population Healthy Nuclei (%) [10]: 79% | Population Hoechst High Intensity Objects (%) [10]: 7% | Population Mitochondria Different-Phenotype (%) [10]: 20% | Population Mitotic Cells (%) [10]: 68% | Population Normal (%) [10]: 92% | Population Pyknosed Nuclei (%) [10]: 9% | Population Tubulin-Different-Phenotype (%) [10]: 17% | Total Cell Count [10]: 454 | Population Apoptotic (%) [11]: 56% | Population Fragmented Nuclei (%) [11]: 12% | Population Healthy Nuclei (%) [11]: 77% | Population Hoechst High Intensity Objects (%) [11]: 10% | Population Membrane Permeable-Phenotype (%) [11]: 1% | Population Mitochondria Different-Phenotype (%) [11]: 67% | Population Mitotic Cells (%) [11]: 43% | Population Normal (%) [11]: 89% | Population Pyknosed Nuclei (%) [11]: 10% | Population Tubulin-Different-Phenotype (%) [11]: 58% | Total Cell Count [11]: 548 | Population Apoptotic (%) [12]: 66% | Population Healthy Nuclei (%) [12]: 67% | Population Hoechst High Intensity Objects (%) [12]: 19% | Population Membrane Permeable-Phenotype (%) [12]: 0% | Population Mitochondria Different-Phenotype (%) [12]: 76% | Population Mitotic Cells (%) [12]: 33% | Population Normal (%) [12]: 80% | Population Pyknosed Nuclei (%) [12]: 19% | Population Tubulin-Different-Phenotype (%) [12]: 56% | Total Cell Count [12]: 371

Cc1cc(NC(=O)NCCN2CCC(O)(Cc3ccccc3)CC2)c2ccccc2n1 [PALOSURAN]
Population Apoptotic (%) [1]: 36% | Population Fragmented Nuclei (%) [1]: 7% | Population Healthy Nuclei (%) [1]: 77% | Population Hoechst High Intensity Objects (%) [1]: 6% | Population Membrane Permeable-Phenotype (%) [1]: 0% | Population Mitochondria Different-Phenotype (%) [1]: 42% | Population Mitotic Cells (%) [1]: 63% | Population Normal (%) [1]: 93% | Population Pyknosed Nuclei (%) [1]: 14% | Population Tubulin-Different-Phenotype (%) [1]: 25% | Total Cell Count [1]: 373 | Population Apoptotic (%) [2]: 48% | Population Fragmented Nuclei (%) [2]: 9% | Population Healthy Nuclei (%) [2]: 81% | Population Hoechst High Intensity Objects (%) [2]: 9% | Population Mitochondria Different-Phenotype (%) [2]: 57% | Population Mitotic Cells (%) [2]: 52% | Population Normal (%) [2]: 90% | Population Pyknosed Nuclei (%) [2]: 8% | Population Tubulin-Different-Phenotype (%) [2]: 26% | Total Cell Count [2]: 326 | Population Apoptotic (%) [3]: 38% | Population Fragmented Nuclei (%) [3]: 5% | Population Healthy Nuclei (%) [3]: 81% | Population Hoechst High Intensity Objects (%) [3]: 8% | Population Membrane Permeable-Phenotype (%) [3]: 0% | Population Mitochondria Different-Phenotype (%) [3]: 53% | Population Mitotic Cells (%) [3]: 61% | Population Normal (%) [3]: 91% | Population Pyknosed Nuclei (%) [3]: 12% | Population Tubulin-Different-Phenotype (%) [3]: 41% | Total Cell Count [3]: 461 | Population Apoptotic (%) [4]: 61% | Population Healthy Nuclei (%) [4]: 75% | Population Mitochondria Different-Phenotype (%) [4]: 76% | Population Mitotic Cells (%) [4]: 38% | Population Pyknosed Nuclei (%) [4]: 18% | Population Tubulin-Different-Phenotype (%) [4]: 42% | Total Cell Count [4]: 346 | Population Apoptotic (%) [5]: 17% | Population Fragmented Nuclei (%) [5]: 9% | Population Healthy Nuclei (%) [5]: 78% | Population Hoechst High Intensity Objects (%) [5]: 6% | Population Membrane Permeable-Phenotype (%) [5]: 0% | Population Mitochondria Different-Phenotype (%) [5]: 24% | Population Mitotic Cells (%) [5]: 82% | Population Normal (%) [5]: 93% | Population Pyknosed Nuclei (%) [5]: 11% | Population Tubulin-Different-Phenotype (%) [5]: 19% | Total Cell Count [5]: 511 | Population Apoptotic (%) [6]: 46% | Population Fragmented Nuclei (%) [6]: 10% | Population Healthy Nuclei (%) [6]: 76% | Population Hoechst High Intensity Objects (%) [6]: 4% | Population Mitochondria Different-Phenotype (%) [6]: 45% | Population Mitotic Cells (%) [6]: 53% | Population Normal (%) [6]: 95% | Population Pyknosed Nuclei (%) [6]: 13% | Population Tubulin-Different-Phenotype (%) [6]: 14% | Total Cell Count [6]: 343 | Population Apoptotic (%) [7]: 35% | Population Fragmented Nuclei (%) [7]: 8% | Population Healthy Nuclei (%) [7]: 79% | Population Hoechst High Intensity Objects (%) [7]: 4% | Population Membrane Permeable-Phenotype (%) [7]: 0% | Population Mitochondria Different-Phenotype (%) [7]: 43% | Population Mitotic Cells (%) [7]: 64% | Population Normal (%) [7]: 95% | Population Pyknosed Nuclei (%) [7]: 11% | Population Tubulin-Different-Phenotype (%) [7]: 32% | Total Cell Count [7]: 598 | Population Apoptotic (%) [8]: 51% | Population Fragmented Nuclei (%) [8]: 7% | Population Healthy Nuclei (%) [8]: 83% | Population Hoechst High Intensity Objects (%) [8]: 6% | Population Mitochondria Different-Phenotype (%) [8]: 64% | Population Mitotic Cells (%) [8]: 48% | Population Normal (%) [8]: 93% | Population Pyknosed Nuclei (%) [8]: 9% | Population Tubulin-Different-Phenotype (%) [8]: 26% | Total Cell Count [8]: 396 | Population Apoptotic (%) [9]: 19% | Population Fragmented Nuclei (%) [9]: 15% | Population Healthy Nuclei (%) [9]: 79% | Population Hoechst High Intensity Objects (%) [9]: 3% | Population Membrane Permeable-Phenotype (%) [9]: 1% | Population Mitochondria Different-Phenotype (%) [9]: 16% | Population Mitotic Cells (%) [9]: 80% | Population Normal (%) [9]: 96% | Population Pyknosed Nuclei (%) [9]: 5% | Population Tubulin-Different-Phenotype (%) [9]: 12% | Total Cell Count [9]: 938 | Population Apoptotic (%) [10]: 32% | Population Fragmented Nuclei (%) [10]: 13% | Population Healthy Nuclei (%) [10]: 81% | Population Membrane Permeable-Phenotype (%) [10]: 0% | Population Mitochondria Different-Phenotype (%) [10]: 24% | Population Mitotic Cells (%) [10]: 67% | Population Tubulin-Different-Phenotype (%) [10]: 15% | Total Cell Count [10]: 552 | Population Apoptotic (%) [11]: 29% | Population Fragmented Nuclei (%) [11]: 15% | Population Healthy Nuclei (%) [11]: 75% | Population Hoechst High Intensity Objects (%) [11]: 5% | Population Membrane Permeable-Phenotype (%) [11]: 0% | Population Mitochondria Different-Phenotype (%) [11]: 34% | Population Mitotic Cells (%) [11]: 70% | Population Normal (%) [11]: 94% | Population Pyknosed Nuclei (%) [11]: 8% | Population Tubulin-Different-Phenotype (%) [11]: 17% | Total Cell Count [11]: 874 | Population Apoptotic (%) [12]: 41% | Population Fragmented Nuclei (%) [12]: 9% | Population Healthy Nuclei (%) [12]: 84% | Population Hoechst High Intensity Objects (%) [12]: 4% | Population Mitochondria Different-Phenotype (%) [12]: 42% | Population Mitotic Cells (%) [12]: 58% | Population Normal (%) [12]: 95% | Population Pyknosed Nuclei (%) [12]: 6% | Population Tubulin-Different-Phenotype (%) [12]: 19% | Total Cell Count [12]: 570
